These results are taken from ChEMBL document CHEMBL3259739, “Synthesis and structure-activity relationship of trisubstituted thiazoles as Cdc7 kinase inhibitors” (Eur J Med Chem, 2014).

In experiment [1] the target is T1, Testis-specific serine/threonine-protein kinase 1 (Homo sapiens) (UniProt Q9BXA7).
T1 sequence (whole entry): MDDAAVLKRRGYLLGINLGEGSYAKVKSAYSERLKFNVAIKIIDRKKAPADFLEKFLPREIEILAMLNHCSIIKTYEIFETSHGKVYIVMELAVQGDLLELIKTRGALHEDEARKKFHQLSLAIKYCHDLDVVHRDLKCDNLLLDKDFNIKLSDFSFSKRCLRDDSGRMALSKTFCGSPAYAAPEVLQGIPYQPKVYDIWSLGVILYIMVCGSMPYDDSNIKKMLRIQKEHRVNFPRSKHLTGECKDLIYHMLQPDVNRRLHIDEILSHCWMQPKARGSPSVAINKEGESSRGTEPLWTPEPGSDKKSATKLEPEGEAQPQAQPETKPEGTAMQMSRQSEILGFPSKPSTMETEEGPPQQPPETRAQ
Nature of the experiment: Inhibition of TSSK1B (unknown origin) at 1 uM relative to control. Particulars: values are per cent of control. The method, boiled down:
(§1)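 KinomeSCAN competitive binding panel of 100 kinases; compounds tested at 1 µM in duplicate; read-out is percent […] control.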

Experiment [2] concerns the target Wee1-like protein kinase (Homo sapiens) (UniProt P30291). Nature of the experiment: Inhibition of WEE1 (unknown origin) at 1 uM relative to control. Particulars: values are per cent of control. An outline of the steps:
as §1

Experiment [3] addresses Platelet-derived growth factor receptor beta (Homo sapiens) (UniProt P09619). Nature of the experiment: Inhibition of PDGFRB (unknown origin) at 1 uM relative to control. To be noted: values are per cent of control. The method, boiled down: as §1
Experiment [4] has as its target T2, cGMP-dependent protein kinase 1 (Homo sapiens) (UniProt Q13976).
T2 sequence (whole entry): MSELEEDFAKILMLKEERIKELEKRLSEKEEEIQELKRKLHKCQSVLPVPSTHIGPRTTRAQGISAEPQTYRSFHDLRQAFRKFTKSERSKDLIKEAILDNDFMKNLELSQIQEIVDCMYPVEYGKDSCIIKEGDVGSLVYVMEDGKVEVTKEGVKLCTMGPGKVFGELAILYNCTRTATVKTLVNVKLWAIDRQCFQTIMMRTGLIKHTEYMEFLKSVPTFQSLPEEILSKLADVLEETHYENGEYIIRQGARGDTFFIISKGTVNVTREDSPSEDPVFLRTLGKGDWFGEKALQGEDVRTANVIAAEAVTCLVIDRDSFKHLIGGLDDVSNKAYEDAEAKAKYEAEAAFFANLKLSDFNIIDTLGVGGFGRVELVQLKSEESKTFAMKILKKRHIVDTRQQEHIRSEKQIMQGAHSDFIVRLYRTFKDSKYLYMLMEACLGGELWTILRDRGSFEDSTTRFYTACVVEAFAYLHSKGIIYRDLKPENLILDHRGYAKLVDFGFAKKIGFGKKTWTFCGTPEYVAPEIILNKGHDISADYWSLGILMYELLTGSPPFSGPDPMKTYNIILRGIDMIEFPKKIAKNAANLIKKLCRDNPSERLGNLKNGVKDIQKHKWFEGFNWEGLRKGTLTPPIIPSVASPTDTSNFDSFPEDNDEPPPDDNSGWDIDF
Nature of the experiment: Inhibition of PRKG1 (unknown origin) at 1 uM relative to control. To be noted: values are per cent of control.

Experiment [5] deals with Serine/threonine-protein kinase 33 (Homo sapiens) (UniProt Q9BYT3). Nature of the experiment: Inhibition of STK33 (unknown origin) at 1 uM relative to control. Particulars: values are per cent of control. The method, boiled down: as §1
Sequence of Serine/threonine-protein kinase 33 (Homo sapiens) (Q9BYT3 whole entry, looked up): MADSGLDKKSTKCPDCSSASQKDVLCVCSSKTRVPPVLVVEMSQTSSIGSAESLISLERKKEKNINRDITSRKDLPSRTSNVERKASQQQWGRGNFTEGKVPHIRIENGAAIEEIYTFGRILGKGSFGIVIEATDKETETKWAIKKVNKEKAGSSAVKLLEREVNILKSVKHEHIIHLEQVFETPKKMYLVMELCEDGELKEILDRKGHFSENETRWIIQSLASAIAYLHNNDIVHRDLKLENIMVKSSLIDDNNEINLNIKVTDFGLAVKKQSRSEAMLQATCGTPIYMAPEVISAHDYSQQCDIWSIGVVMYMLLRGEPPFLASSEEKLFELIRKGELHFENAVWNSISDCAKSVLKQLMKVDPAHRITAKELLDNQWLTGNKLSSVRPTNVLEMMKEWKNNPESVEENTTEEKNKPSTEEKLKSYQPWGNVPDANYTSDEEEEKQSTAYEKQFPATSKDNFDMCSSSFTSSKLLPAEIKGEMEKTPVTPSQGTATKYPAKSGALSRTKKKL
In experiment [6] the target is Tyrosine-protein kinase SYK (Homo sapiens) (UniProt P43405). Nature of the experiment: Inhibition of SYK (unknown origin) at 1 uM relative to control. Particulars: values are per cent of control.
The target of experiment [7] is Tyrosine-protein kinase Fyn (Homo sapiens) (UniProt P06241). Nature of the experiment: Inhibition of FYN (unknown origin) at 1 uM relative to control; values are per cent of control.
Sequence of Tyrosine-protein kinase Fyn (Homo sapiens) (P06241 2-537 limits assumed): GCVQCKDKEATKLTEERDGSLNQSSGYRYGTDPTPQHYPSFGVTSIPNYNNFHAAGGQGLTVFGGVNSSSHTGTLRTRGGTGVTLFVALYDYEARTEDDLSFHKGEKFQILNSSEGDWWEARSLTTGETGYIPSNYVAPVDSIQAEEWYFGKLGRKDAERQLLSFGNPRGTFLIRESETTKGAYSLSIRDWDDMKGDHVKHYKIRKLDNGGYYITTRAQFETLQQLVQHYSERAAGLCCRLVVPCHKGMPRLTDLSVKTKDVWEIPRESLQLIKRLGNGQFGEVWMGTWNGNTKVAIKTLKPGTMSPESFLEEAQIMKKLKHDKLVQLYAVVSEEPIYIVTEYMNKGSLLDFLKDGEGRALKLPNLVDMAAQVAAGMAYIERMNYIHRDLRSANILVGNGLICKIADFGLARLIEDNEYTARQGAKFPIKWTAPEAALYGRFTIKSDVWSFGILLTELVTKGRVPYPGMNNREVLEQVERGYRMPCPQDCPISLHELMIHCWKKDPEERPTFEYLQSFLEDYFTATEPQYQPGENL
The target in experiment [8] is Serine/threonine-protein kinase B-raf (Homo sapiens) (UniProt P15056). Nature of the experiment: Inhibition of BRAF (unknown origin) at 1 uM relative to control; values are per cent of control.
Sequence of Serine/threonine-protein kinase B-raf (Homo sapiens) (P15056 whole entry): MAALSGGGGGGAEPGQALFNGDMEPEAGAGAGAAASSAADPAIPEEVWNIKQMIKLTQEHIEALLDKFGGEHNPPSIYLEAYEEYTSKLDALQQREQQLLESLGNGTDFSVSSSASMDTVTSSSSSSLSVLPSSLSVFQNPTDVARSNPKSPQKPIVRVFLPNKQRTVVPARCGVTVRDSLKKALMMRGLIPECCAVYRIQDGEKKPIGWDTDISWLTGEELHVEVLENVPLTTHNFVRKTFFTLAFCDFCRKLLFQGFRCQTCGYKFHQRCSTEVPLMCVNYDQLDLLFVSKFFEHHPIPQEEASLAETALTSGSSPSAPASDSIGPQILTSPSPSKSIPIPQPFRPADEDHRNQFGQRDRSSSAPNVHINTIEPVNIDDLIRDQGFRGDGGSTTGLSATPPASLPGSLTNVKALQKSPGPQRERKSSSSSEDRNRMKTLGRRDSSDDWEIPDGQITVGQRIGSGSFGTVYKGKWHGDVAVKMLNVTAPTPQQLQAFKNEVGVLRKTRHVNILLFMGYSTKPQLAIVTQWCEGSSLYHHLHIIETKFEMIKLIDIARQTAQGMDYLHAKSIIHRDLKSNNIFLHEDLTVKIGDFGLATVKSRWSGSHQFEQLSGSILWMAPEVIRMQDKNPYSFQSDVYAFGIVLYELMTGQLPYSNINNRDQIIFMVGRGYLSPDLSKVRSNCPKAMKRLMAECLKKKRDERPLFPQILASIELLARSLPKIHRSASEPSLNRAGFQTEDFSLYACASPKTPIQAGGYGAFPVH
The target in experiment [9] is Dual specificity protein kinase CLK1 (Homo sapiens) (UniProt P49759). Nature of the experiment: Inhibition of CLK1 (unknown origin) at 1 uM relative to control; values are per cent of control.
Sequence of Dual specificity protein kinase CLK1 (Homo sapiens) (P49759 whole entry, looked up): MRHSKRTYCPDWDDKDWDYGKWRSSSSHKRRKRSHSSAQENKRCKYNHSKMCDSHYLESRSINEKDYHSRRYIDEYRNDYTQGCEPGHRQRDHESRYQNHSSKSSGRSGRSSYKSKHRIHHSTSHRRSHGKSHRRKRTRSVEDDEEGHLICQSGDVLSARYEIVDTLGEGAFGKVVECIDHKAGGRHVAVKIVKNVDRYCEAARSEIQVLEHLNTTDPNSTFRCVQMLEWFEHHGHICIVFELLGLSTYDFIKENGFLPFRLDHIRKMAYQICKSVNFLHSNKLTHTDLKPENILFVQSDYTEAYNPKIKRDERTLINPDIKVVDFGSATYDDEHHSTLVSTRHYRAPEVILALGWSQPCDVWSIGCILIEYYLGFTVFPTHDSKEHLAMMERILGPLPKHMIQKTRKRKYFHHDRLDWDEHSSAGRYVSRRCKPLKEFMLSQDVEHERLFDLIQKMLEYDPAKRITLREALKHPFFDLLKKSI
Experiment [10] addresses T3, Myotonin-protein kinase (Homo sapiens) (UniProt Q09013).
T3 sequence (whole entry): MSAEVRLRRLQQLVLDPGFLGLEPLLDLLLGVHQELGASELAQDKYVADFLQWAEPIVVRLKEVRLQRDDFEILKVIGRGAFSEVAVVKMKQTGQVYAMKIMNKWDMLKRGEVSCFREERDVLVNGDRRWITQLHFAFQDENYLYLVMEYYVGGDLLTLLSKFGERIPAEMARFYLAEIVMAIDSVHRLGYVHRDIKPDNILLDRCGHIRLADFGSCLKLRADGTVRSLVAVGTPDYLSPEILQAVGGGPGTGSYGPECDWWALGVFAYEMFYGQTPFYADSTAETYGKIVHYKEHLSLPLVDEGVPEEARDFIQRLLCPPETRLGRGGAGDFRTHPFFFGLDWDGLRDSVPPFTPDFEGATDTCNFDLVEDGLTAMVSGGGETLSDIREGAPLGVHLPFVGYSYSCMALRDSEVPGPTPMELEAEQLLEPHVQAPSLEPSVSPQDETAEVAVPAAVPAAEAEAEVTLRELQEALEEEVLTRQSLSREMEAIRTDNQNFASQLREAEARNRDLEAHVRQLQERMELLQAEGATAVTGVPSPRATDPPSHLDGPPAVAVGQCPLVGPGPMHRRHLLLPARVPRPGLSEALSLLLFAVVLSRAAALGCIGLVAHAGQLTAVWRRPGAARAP
Nature of the experiment: Inhibition of DMPK (unknown origin) at 1 uM relative to control; values are per cent of control.

Experiment [11] addresses Mitogen-activated protein kinase kinase kinase kinase 1 (Homo sapiens) (UniProt Q92918). Nature of the experiment: Inhibition of HPK1 (unknown origin) at 1 uM relative to control; values are per cent of control.
Experiment [12] deals with Serine/threonine-protein kinase mTOR (Homo sapiens) (UniProt P42345). Nature of the experiment: Inhibition of MTOR (unknown origin) at 1 uM relative to control; values are per cent of control.
The target of experiment [13] is Ephrin type-A receptor 2 (Homo sapiens) (UniProt P29317). Nature of the experiment: Inhibition of EPHA2 (unknown origin) at 1 uM relative to control; values are per cent of control.
Sequence of Ephrin type-A receptor 2 (Homo sapiens) (P29317 whole entry, the tested form may be a part): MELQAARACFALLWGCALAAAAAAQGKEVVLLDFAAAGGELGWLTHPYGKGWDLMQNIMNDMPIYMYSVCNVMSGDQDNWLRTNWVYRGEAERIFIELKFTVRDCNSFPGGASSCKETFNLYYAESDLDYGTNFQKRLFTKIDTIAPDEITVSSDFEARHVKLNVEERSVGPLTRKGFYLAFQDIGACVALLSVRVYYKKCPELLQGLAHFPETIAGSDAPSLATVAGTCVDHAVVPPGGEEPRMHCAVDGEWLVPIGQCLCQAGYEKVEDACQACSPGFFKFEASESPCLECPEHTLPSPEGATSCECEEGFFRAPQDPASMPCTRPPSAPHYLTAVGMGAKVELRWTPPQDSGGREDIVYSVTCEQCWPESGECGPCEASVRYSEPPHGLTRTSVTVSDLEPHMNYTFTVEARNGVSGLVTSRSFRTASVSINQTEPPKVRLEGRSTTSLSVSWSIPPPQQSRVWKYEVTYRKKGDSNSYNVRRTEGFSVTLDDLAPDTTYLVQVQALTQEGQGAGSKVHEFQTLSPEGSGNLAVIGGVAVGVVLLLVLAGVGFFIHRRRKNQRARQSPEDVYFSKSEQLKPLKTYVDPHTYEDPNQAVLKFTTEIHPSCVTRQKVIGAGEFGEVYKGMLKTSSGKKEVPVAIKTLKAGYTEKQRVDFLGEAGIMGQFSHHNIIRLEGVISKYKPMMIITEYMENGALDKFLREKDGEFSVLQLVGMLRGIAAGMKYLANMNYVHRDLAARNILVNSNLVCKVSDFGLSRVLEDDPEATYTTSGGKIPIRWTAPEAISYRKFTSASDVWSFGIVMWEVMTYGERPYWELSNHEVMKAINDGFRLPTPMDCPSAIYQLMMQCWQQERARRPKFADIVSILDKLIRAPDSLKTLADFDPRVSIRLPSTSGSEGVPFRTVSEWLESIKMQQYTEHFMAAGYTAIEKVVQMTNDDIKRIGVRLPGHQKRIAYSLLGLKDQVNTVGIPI
Experiment [14] has as its target LIM domain kinase 1 (Homo sapiens) (UniProt P53667). Nature of the experiment: Inhibition of LIMK1 (unknown origin) at 1 uM relative to control; values are per cent of control.
Experiment [15] has as its target Tyrosine-protein kinase JAK2 (Homo sapiens) (UniProt O60674). Nature of the experiment: Inhibition of JH1 catalytic domain of JAK2 (unknown origin) at 1 uM relative to control; values are per cent of control.

Sequence of Mitogen-activated protein kinase kinase kinase kinase 1 (Homo sapiens) (Q92918 whole entry, looked up): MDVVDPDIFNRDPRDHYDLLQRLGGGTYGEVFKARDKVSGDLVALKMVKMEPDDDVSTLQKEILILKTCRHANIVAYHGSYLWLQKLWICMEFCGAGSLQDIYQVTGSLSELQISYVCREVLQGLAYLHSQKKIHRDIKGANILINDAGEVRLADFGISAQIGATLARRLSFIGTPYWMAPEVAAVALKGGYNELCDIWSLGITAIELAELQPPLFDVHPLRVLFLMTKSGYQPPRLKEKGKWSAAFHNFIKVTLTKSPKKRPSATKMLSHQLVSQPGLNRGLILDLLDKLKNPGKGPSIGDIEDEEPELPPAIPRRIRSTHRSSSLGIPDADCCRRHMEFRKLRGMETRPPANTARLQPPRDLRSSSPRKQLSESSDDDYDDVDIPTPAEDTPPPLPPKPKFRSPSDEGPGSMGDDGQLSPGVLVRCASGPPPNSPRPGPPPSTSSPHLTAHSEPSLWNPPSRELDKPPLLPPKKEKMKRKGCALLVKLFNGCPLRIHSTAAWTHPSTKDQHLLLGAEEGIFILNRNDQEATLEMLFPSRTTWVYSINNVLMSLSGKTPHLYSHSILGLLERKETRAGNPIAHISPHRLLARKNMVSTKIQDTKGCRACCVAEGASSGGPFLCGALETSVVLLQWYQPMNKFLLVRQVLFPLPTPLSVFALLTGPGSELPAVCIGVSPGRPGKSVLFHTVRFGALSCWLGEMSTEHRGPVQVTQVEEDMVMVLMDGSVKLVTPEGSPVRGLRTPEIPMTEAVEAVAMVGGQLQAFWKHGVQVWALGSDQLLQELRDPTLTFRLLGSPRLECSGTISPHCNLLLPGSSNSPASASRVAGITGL
Sequence of LIM domain kinase 1 (Homo sapiens) (P53667 whole entry, looked up, the tested form may be a part): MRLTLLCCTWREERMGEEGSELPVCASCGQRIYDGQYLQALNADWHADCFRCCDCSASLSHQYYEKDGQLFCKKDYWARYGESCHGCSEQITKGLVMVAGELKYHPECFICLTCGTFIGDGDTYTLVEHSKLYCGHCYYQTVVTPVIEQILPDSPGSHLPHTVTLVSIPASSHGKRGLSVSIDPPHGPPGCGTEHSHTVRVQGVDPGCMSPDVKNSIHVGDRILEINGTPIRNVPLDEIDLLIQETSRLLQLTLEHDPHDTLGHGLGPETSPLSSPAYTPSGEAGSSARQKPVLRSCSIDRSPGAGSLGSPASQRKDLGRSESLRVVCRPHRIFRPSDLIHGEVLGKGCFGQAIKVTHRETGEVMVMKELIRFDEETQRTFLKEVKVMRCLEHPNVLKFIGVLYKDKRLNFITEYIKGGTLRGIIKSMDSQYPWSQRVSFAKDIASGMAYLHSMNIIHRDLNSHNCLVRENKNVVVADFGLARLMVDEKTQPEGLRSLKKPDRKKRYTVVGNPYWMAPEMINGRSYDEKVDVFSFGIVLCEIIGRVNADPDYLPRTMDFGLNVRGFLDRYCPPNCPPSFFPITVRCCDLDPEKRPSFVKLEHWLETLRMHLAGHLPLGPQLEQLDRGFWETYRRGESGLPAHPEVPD

`NC(=O)c1sc(-c2ccnc(N)n2)nc1-c1ccc(Cl)cc1Cl`: the residual binding, % of control turned out to be 100% in [1]; 74% in experiment [2]; 52% in experiment [3]; 88% in [4]; 100% in experiment [5]; 72% in experiment [6]. In addition, the residual activity is 76% in [7]; 80% in experiment [8]; 1.3% in experiment [9]; 100% in experiment [10]; 64% in [11]; 93% in experiment [12]. In addition, the residual activity was determined as 88% in experiment [13], 100% in experiment [14] and 100% in experiment [15].
With `CCOC(=O)c1sc(-c2ccncc2)nc1O`, the residual binding, % of control in [1] is 89%; in experiment [2] it was 73%; in experiment [3] it was 89%; in experiment [4] it was 75%; in experiment [5], 100%; in experiment [6], 97%. The residual activity was found to be 100% in experiment [7]; 100% in experiment [8]; 90% in experiment [9]; 88% in experiment [10]; 81% in [11]; 93% in [12]. Moreover, the residual activity in experiment [13] came out at 78%; in experiment [14] it was 100%; in experiment [15], 100%.
Take `COc1ccc(-c2nc(-c3ccnc(N)n3)sc2C(N)=O)c(Cl)c1`: the residual binding, % of control in experiment [1] is 83%; in experiment [2] it was 94%; in experiment [3], 62%; in experiment [4], 51%; in experiment [5], 100%; in experiment [6] it was 56%. In addition, the residual activity is 87% in experiment [7]; 100% in experiment [8]; 2.3% in [9]; 50% in experiment [10]; 100% in experiment [11]; 74% in experiment [12]. In addition, the residual activity was 80% in experiment [13], 78% in experiment [14] and 100% in [15].
